Source: ChEMBL document CHEMBL1250467, “Design, synthesis, and anticonvulsant activity of new N-Mannich bases derived from spirosuccinimides and spirohydantoins” (Bioorg Med Chem, 2010)
The source made the active and inactive calls. The calls are words filed in the database; no cut-off is given here.

Legend:
Mus musculus [1] = assay: Anticonvulsant activity in CF1 albino mouse assessed as protection against maximal electroshock-induced seizures at 300 mg/kg, ip after 0.5 hrs; format: functional, organism-based; parameters: dose 300 mg/kg
Summary of the method: (§1)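 Male CF-1 mice; compounds suspended in 0.5% methylcellulose/water and injected ip at 30, 100 and 300 mg/kg. MES, scPTZ (pentylenetetrazole 85 mg/kg sc at the test time) and rotarod neurotoxicity were scored at 0.5 and 4 h. Value is the lowest dose active or toxic in half or more of the animals; signs such as ataxia or tremor were recorded.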

Mus musculus [2] = assay: Anticonvulsant activity in CF1 albino mouse assessed as protection against maximal electroshock-induced seizures at 300 mg/kg, ip after 4 hrs; format: functional, organism-based; parameters: dose 300 mg/kg; summary of the method: as §1
Mus musculus [3] = assay: Anticonvulsant activity in ip dosed CF1 albino mouse assessed as dose required to protect against subcutaneous pentylenetetrazole-induced seizures after 0.5 hrs; format: functional; summary of the method: as §1
Mus musculus [4] = assay: Anticonvulsant activity in ip dosed CF1 albino mouse assessed as dose required to protect against subcutaneous pentylenetetrazole-induced seizures after 4 hrs; format: functional; summary of the method: as §1
Mus musculus [5] = assay: Neurotoxicity in CF1 albino mouse at 300 mg/kg, ip after 0.5 hrs by rotarod test; format: toxicity, organism-based; parameters: dose 300 mg/kg, route intraperitoneal; details: in vivo; summary of the method: as §1
Mus musculus [6] = assay: Neurotoxicity in CF1 albino mouse at 300 mg/kg, ip after 4 hrs by rotarod test; format: toxicity, organism-based; parameters: dose 300 mg/kg, route intraperitoneal; details: in vivo; summary of the method: as §1
Rattus norvegicus [7] = assay: Anticonvulsant activity in Sprague-Dawley rat assessed as protection against subcutaneous pentylenetetrazole-induced seizures at 50 mg/kg po after 0.25 hrs; format: functional, organism-based; parameters: dose 50 mg/kg
Summary of the method: (§2)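 Oral fixed dose of 50 mg/kg in male Sprague–Dawley rats (0.5% methylcellulose/water suspension), four rats per group. Pentylenetetrazole 70 mg/kg given sc at each test time (0.25, 0.5, 1, 2, 4 h); protection from clonic seizures counted per four rats, with motor impairment studied in parallel.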

Rattus norvegicus [8] = assay: Anticonvulsant activity in Sprague-Dawley rat assessed as protection against subcutaneous pentylenetetrazole-induced seizures at 50 mg/kg po after 0.5 hrs; format: functional; summary of the method: as §2
Rattus norvegicus [9] = assay: Anticonvulsant activity in Sprague-Dawley rat assessed as protection against subcutaneous pentylenetetrazole-induced seizures at 50 mg/kg po after 1 hr; format: functional; summary of the method: as §2
Rattus norvegicus [10] = assay: Anticonvulsant activity in Sprague-Dawley rat assessed as protection against subcutaneous pentylenetetrazole-induced seizures at 50 mg/kg po after 2 hrs; format: functional; summary of the method: as §2
Rattus norvegicus [11] = assay: Anticonvulsant activity in Sprague-Dawley rat assessed as protection against subcutaneous pentylenetetrazole-induced seizures at 50 mg/kg po after 4 hrs; format: functional; summary of the method: as §2
Rattus norvegicus [12] = assay: Anticonvulsant activity in po dosed Sprague-Dawley rat assessed as protection against maximal electroshock-induced seizures; format: functional
Summary of the method: (§3)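 Male Sprague–Dawley rats dosed orally (0.5% methylcellulose/water suspension), groups of eight, tested at the previously estimated time of peak effect. Doses varied until at least three points lay in the 10–90% range of protection (MES, scPTZ) or minimal rotarod neurotoxicity. ED50/TD50 with 95% confidence intervals came from regression; PI = TD50/ED50.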

Rattus norvegicus [13] = assay: Anticonvulsant activity in po dosed Sprague-Dawley rat assessed as protection against subcutaneous pentylenetetrazole-induced seizures; format: functional; summary of the method: as §3
[14] = Neurotoxicity in po dosed Sprague-Dawley rat by rotarod test; format: toxicity, organism-based; details: in vivo; summary of the method: as §3
Rattus norvegicus [15] = species: Rattus norvegicus; assay: Protection index, ratio of TD50 for Sprague-Dawley rat by rotarod test to ED50 for Sprague-Dawley rat by maximal electroshock test; format: functional; summary of the method: as §3
Mus musculus [16] = assay: Anticonvulsant activity in ip dosed CF1 albino mouse assessed as dose required to protect against maximal electroshock-induced seizures after 0.5 hrs; format: functional; summary of the method: as §1
Mus musculus [17] = assay: Anticonvulsant activity in ip dosed CF1 albino mouse assessed as dose required to protect against maximal electroshock-induced seizures after 4 hrs; format: functional; summary of the method: as §1
Mus musculus [18] = assay: Anticonvulsant activity in CF1 albino mouse assessed as protection against subcutaneous pentylenetetrazole-induced seizures at 300 mg/kg, ip after 4 hrs; format: functional, organism-based; parameters: dose 300 mg/kg; summary of the method: as §1
Mus musculus [19] = assay: Neurotoxicity in CF1 albino mouse assessed as unable to grasp rotarod at 300 mg/kg, ip after 4 hrs by rotarod test; format: toxicity, organism-based; parameters: dose 300 mg/kg, route intraperitoneal; details: in vivo; summary of the method: as §1
Rattus norvegicus [20] = assay: Anticonvulsant activity in Sprague-Dawley rat assessed as protection against maximal electroshock-induced seizures at 30 mg/kg po after 0.25 hrs; format: functional
Summary of the method: (§4)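 Male Sprague–Dawley rats, four per group, given 30 mg/kg orally as a 0.5% methylcellulose/water suspension. MES protection scored at 0.25, 0.5, 1, 2 and 4 h after dosing, motor impairment checked in parallel; data are the number of the four rats protected.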

Rattus norvegicus [21] = assay: Anticonvulsant activity in Sprague-Dawley rat assessed as protection against maximal electroshock-induced seizures at 30 mg/kg po after 0.5 hrs; format: functional; summary of the method: as §4
Rattus norvegicus [22] = assay: Anticonvulsant activity in Sprague-Dawley rat assessed as protection against maximal electroshock-induced seizures at 30 mg/kg po after 1 hr; format: functional; summary of the method: as §4
Rattus norvegicus [23] = assay: Anticonvulsant activity in Sprague-Dawley rat assessed as protection against maximal electroshock-induced seizures at 30 mg/kg po after 2 hrs; format: functional; summary of the method: as §4
Rattus norvegicus [24] = assay: Anticonvulsant activity in Sprague-Dawley rat assessed as protection against maximal electroshock-induced seizures at 30 mg/kg po after 4 hrs; format: functional; summary of the method: as §4
Mus musculus [25] = assay: Neurotoxicity in ip dosed CF1 albino mouse assessed as dose required to cause toxicity after 0.5 hrs by rotarod test; format: organism-based; details: in vivo; summary of the method: as §1
Mus musculus [26] = assay: Anticonvulsant activity in CF1 albino mouse assessed as protection against subcutaneous pentylenetetrazole-induced seizures at 300 mg/kg, ip after 0.5 hrs; format: functional, organism-based; parameters: dose 300 mg/kg; summary of the method: as §1
Mus musculus [27] = assay: Neurotoxicity in ip dosed CF1 albino mouse assessed as dose required to cause toxicity after 4 hrs by rotarod test; format: organism-based; details: in vivo; summary of the method: as §1
Rattus norvegicus [28] = assay: Anticonvulsant activity in po dosed Sprague-Dawley rat assessed as time required to peak protection against seizures; format: functional
[29] = Displacement of [3H]batrachotoxin from neurotoxin site 2 of voltage-gated sodium channel in rat forebrain tissue
Mus musculus [30] = assay: Anticonvulsant activity in CF1 albino mouse assessed as protection against electrically-induced seizure at 100 mg/kg, ip after 0.25 hrs by 6Hz psychomotor seizure test; format: functional, organism-based; parameters: dose 100 mg/kg
Summary of the method: (§5)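 Male CF-1 mice, compound suspended in 0.5% methylcellulose/water, given ip at 100 mg/kg; four mice per time point (0.25, 0.5, 1, 2, 4 h). Corneal stimulation with 0.2 ms monopolar rectangular pulses at 6 Hz for 3 s from a constant-current device, mice manually restrained. A mouse counted as protected if normal exploratory behaviour resumed within 10 s; motor impairment was noted alongside.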

Mus musculus [31] = assay: Anticonvulsant activity in CF1 albino mouse assessed as protection against electrically-induced seizure at 100 mg/kg, ip after 0.5 hrs by 6Hz psychomotor seizure test; format: functional, organism-based; parameters: dose 100 mg/kg; summary of the method: as §5
Mus musculus [32] = assay: Anticonvulsant activity in CF1 albino mouse assessed as protection against electrically-induced seizure at 100 mg/kg, ip after 1 hr by 6Hz psychomotor seizure test; format: functional; details: route intraperitoneal; summary of the method: as §5
Mus musculus [33] = assay: Anticonvulsant activity in CF1 albino mouse assessed as protection against electrically-induced seizure at 100 mg/kg, ip after 2 hrs by 6Hz psychomotor seizure test; format: functional, organism-based; parameters: dose 100 mg/kg; summary of the method: as §5
Mus musculus [34] = assay: Anticonvulsant activity in CF1 albino mouse assessed as protection against electrically-induced seizure at 100 mg/kg, ip after 4 hrs by 6Hz psychomotor seizure test; format: functional; summary of the method: as §5

Row | SMILES | Activity (Mus musculus [3]) | Activity (Mus musculus [6]) | ED50 (Rattus norvegicus [12]) | ED50 (Rattus norvegicus [13]) | TD50 [14] | PI (Rattus norvegicus [15]) | Activity (Mus musculus [16]) | Activity (Mus musculus [17]) | Activity (Mus musculus [18]) | Activity (Rattus norvegicus [20]) | Activity (Rattus norvegicus [21]) | Activity (Rattus norvegicus [22]) | Activity (Rattus norvegicus [23]) | Activity (Rattus norvegicus [24]) | Activity (Mus musculus [25]) | Activity (Mus musculus [26]) | other results
1 | CCC1(C)CC(=O)NC1=O (stereo not drawn) [ETHOSUXIMIDE] | 100 mg/kg | Non-toxic | > 500 mg/kg | 167 mg/kg | > 500 mg/kg | >2.99 | – | – | – | – | – | – | – | – | – | – | Activity (Mus musculus [1]): inactive; Activity (Mus musculus [2]): inactive; Activity (Mus musculus [4]): 300 mg/kg; Activity (Mus musculus [5]): Non-toxic; Activity (Rattus norvegicus [7]): inactive; Activity (Rattus norvegicus [8]): 50%; Activity (Rattus norvegicus [9]): 25%; Activity (Rattus norvegicus [10]): 25%; Activity (Rattus norvegicus [11]): inactive
2 | O=C1CC2(CCc3ccccc3C2)C(=O)N1CN1CCN(CCO)CC1 (stereo not drawn) | 300 mg/kg | Non-toxic | – | – | – | – | 100 mg/kg | 100 mg/kg | inactive | 25% | 25% | inactive | 25% | 50% | – | – | Activity (Mus musculus [19]): Non-toxic
3 | O=C1CC2(CCc3ccccc3C2)C(=O)N1CCN1CCN(c2cccc(C(F)(F)F)c2)CC1 (stereo not drawn) | – | – | 205 mg/kg | – | – | 1.95 | – | – | – | – | – | – | – | – | – | – | –
4 | O=C1NC(=O)C(c2ccccc2)(c2ccccc2)N1 [PHENYTOIN] | – | – | – | > 500 mg/kg | > 100 mg/kg | >3.6 | 30 mg/kg | 30 mg/kg | inactive | 25% | 100% | 75% | 75% | 75% | 100 mg/kg | inactive | Activity (Mus musculus [27]): 100 mg/kg; Time (Rattus norvegicus [28]): 1 h; IC50 ([29]; read-out: IC50): 40 µM
5 | O=C1CC2(CCc3ccccc3C2)C(=O)N1CN1CCN(c2ccccc2F)CC1 (stereo not drawn) | – | Non-toxic | – | – | – | – | – | – | inactive | – | – | – | – | – | 300 mg/kg | inactive | Activity (Mus musculus [1]): inactive; Activity (Mus musculus [2]): inactive
6 | O=C1NC2(CCc3ccccc3C2)C(=O)N1CN1CCOCC1 (stereo not drawn) | 100 mg/kg | Non-toxic | 10.7 mg/kg | > 250 mg/kg | 400 mg/kg | >37.55 | 30 mg/kg | 30 mg/kg | – | inactive | 25% | 50% | 75% | 100% | 100 mg/kg | – | Activity (Mus musculus [4]): 100 mg/kg; Time (Rattus norvegicus [28]): 6 h; IC50 [29]: Not Active
7 | O=C1CC2(CCc3ccccc3C2)C(=O)N1CN1CCN(Cc2ccccc2)CC1 (stereo not drawn) | – | Non-toxic | – | – | – | – | 300 mg/kg | 300 mg/kg | inactive | – | – | – | – | – | – | inactive | Activity (Mus musculus [5]): Non-toxic; Activity (Mus musculus [30]): inactive; Activity (Mus musculus [31]): inactive; Activity (Mus musculus [32]): 25%; Activity (Mus musculus [33]): inactive; Activity (Mus musculus [34]): inactive
